Legend:
Type in all cases: functional
Conditions in all cases: read-out: Activity
[1] = test system: A498; assay: Growth inhibition of human A498 cells assessed as cell growth at 10 uM incubated for 48 hrs by sulforhodamine B assay relative to control
Outline: (§1)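 NCI Developmental Therapeutics Program NCI60 panel. Compounds that were active in the 10 µM one-dose screen went on to dose–response testing. Growth at each concentration is expressed relative to untreated control (100%). GI50 (concentration giving 50% of maximal inhibition of proliferation) and TGI (concentration giving total growth inhibition) were derived from the curves.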

[2] = test system: UACC-62; assay: Growth inhibition of human UACC-62 cells assessed as cell growth at 10 uM incubated for 48 hrs by sulforhodamine B assay relative to control
Outline: (§2)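 Run by the NCI Developmental Therapeutics Program as part of its 60-line human tumour panel. Each compound tested at a single 10 µM dose. Growth expressed as % relative to untreated control cells (100%).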

[3] = test system: NCI-H522; assay: Growth inhibition of human NCI-H522 cells assessed as cell growth at 10 uM incubated for 48 hrs by sulforhodamine B assay relative to control
Outline: (§3)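 Submitted to the NCI Developmental Therapeutics Program for the NCI60 human tumour cell line panel. First screen at a single 10 µM concentration. Read-out is growth relative to untreated control cells set at 100%.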

[4] = test system: T47D; assay: Growth inhibition of human T47D cells assessed as cell growth at 10 uM incubated for 48 hrs by sulforhodamine B assay relative to control; outline: as §2
[5] = test system: SK-MEL-2; assay: Growth inhibition of human SK-MEL-2 cells assessed as cell growth at 10 uM incubated for 48 hrs by sulforhodamine B assay relative to control; outline: as §2
[6] = test system: NCI-H23; assay: Growth inhibition of human NCI-H23 cells assessed as cell growth at 10 uM incubated for 48 hrs by sulforhodamine B assay relative to control; outline: as §3
[7] = test system: OVCAR-8; assay: Growth inhibition of human OVCAR-8 cells assessed as cell growth at 10 uM incubated for 48 hrs by sulforhodamine B assay relative to control; outline: as §2
[8] = test system: LOX IMVI; assay: Growth inhibition of human LOX IMVI cells assessed as cell growth at 10 uM incubated for 48 hrs by sulforhodamine B assay relative to control; outline: as §3
[9] = test system: HCC 2998; assay: Growth inhibition of human HCC 2998 cells assessed as cell growth at 10 uM incubated for 48 hrs by sulforhodamine B assay relative to control; outline: as §1
[10] = test system: SN12C; assay: Growth inhibition of human SN12C cells assessed as cell growth at 10 uM incubated for 48 hrs by sulforhodamine B assay relative to control; outline: as §2
[11] = test system: BT-549; assay: Growth inhibition of human BT-549 cells assessed as cell growth at 10 uM incubated for 48 hrs by sulforhodamine B assay relative to control
Outline: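 NCI Developmental Therapeutics Program NCI60 human tumour cell line panel, one-dose primary screen with every compound at 10 µM. Growth is expressed as % of untreated control cells (100%).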

[12] = test system: SK-OV-3; assay: Growth inhibition of human SK-OV-3 cells assessed as cell growth at 10 uM incubated for 48 hrs by sulforhodamine B assay relative to control; outline: as §2
[13] = test system: KM12; assay: Growth inhibition of human KM12 cells assessed as cell growth at 10 uM incubated for 48 hrs by sulforhodamine B assay relative to control; outline: as §3
[14] = test system: SK-MEL-28; assay: Growth inhibition of human SK-MEL-28 cells assessed as cell growth at 10 uM incubated for 48 hrs by sulforhodamine B assay relative to control; outline: as §2
[15] = test system: RPMI-8226; assay: Growth inhibition of human RPMI-8226 cells assessed as cell growth at 10 uM incubated for 48 hrs by sulforhodamine B assay relative to control; outline: as §2
[16] = test system: MCF7; assay: Growth inhibition of human MCF7 cells assessed as cell growth at 10 uM incubated for 48 hrs by sulforhodamine B assay relative to control; outline: as §3
[17] = test system: TK-10; assay: Growth inhibition of human TK-10 cells assessed as cell growth at 10 uM incubated for 48 hrs by sulforhodamine B assay relative to control; outline: as §2
[18] = test system: MDA-MB-468; assay: Growth inhibition of human MDA-MB-468 cells assessed as cell growth at 10 uM incubated for 48 hrs by sulforhodamine B assay relative to control; outline: as §3
[19] = test system: HOP-92; assay: Growth inhibition of human HOP-92 cells assessed as cell growth at 10 uM incubated for 48 hrs by sulforhodamine B assay relative to control; outline: as §3
[20] = test system: HT-29; assay: Growth inhibition of human HT-29 cells assessed as cell growth at 10 uM incubated for 48 hrs by sulforhodamine B assay relative to control; outline: as §3
[21] = test system: NCI/ADR-RES; assay: Growth inhibition of human NCI/ADR-RES cells assessed as cell growth at 10 uM incubated for 48 hrs by sulforhodamine B assay relative to control; outline: as §3
[22] = test system: NCI-H322M; assay: Growth inhibition of human NCI-H322M cells assessed as cell growth at 10 uM incubated for 48 hrs by sulforhodamine B assay relative to control; outline: as §3
[23] = test system: CCRF-CEM; assay: Growth inhibition of human CCRF-CEM cells assessed as cell growth at 10 uM incubated for 48 hrs by sulforhodamine B assay relative to control; outline: as §1
[24] = test system: U-251; assay: Growth inhibition of human U-251 cells assessed as cell growth at 10 uM incubated for 48 hrs by sulforhodamine B assay relative to control; outline: as §2
[25] = test system: CAKI-1; assay: Growth inhibition of human CAKI-1 cells assessed as cell growth at 10 uM incubated for 48 hrs by sulforhodamine B assay relative to control; outline: as §1
[26] = test system: SR; assay: Growth inhibition of human SR cells assessed as cell growth at 10 uM incubated for 48 hrs by sulforhodamine B assay relative to control; outline: as §2

| Structure (SMILES) | growth at 10 µM [1] [%] | growth at 10 µM [2] [%] | growth at 10 µM [3] [%] | growth at 10 µM [4] [%] | growth at 10 µM [5] [%] | growth at 10 µM [6] [%] | growth at 10 µM [7] [%] | growth at 10 µM [8] [%] | growth at 10 µM [9] [%] | growth at 10 µM [10] [%] | growth at 10 µM [11] [%] | growth at 10 µM [12] [%] | growth at 10 µM [13] [%] | growth at 10 µM [14] [%] | growth at 10 µM [15] [%] | growth at 10 µM [16] [%] | growth at 10 µM [17] [%] | growth at 10 µM [18] [%] | growth at 10 µM [19] [%] | growth at 10 µM [20] [%] | also measured |
| --- | --- | --- | --- | --- | --- | --- | --- | --- | --- | --- | --- | --- | --- | --- | --- | --- | --- | --- | --- | --- | --- |
| O=S(=O)(c1ccc(Br)cc1)n1ccc(-c2ccc(OCCCF)cc2)n1 | 91.1 | 59.9 | 79.4 | 72.6 | 96.4 | 80.3 | 95.1 | 100 | 90.3 | 87 | 110 | 106 | 104 | 93.4 | 77.1 | 75.6 | 70.8 | 39.8 | 74.1 | 89.4 | growth at 10 µM [21]: 78.9%; growth at 10 µM [22]: 104%; growth at 10 µM [23]: 92.3%; growth at 10 µM [24]: 90.7%; growth at 10 µM [25]: 79.3%; growth at 10 µM [26]: 75.2% |
| CC(=O)c1cccc(NC(=O)c2sc3nc4c(cc3c2N)C(=O)CCC4)c1 | 86.9 | 98.4 | 87.1 | 93.8 | 103 | 98.8 | 101 | 106 | 97.7 | 109 | 93.7 | 102 | 95.2 | 92.4 | 92.7 | 84.4 | 89.3 | 82.8 | 92.8 | 96.9 | growth at 10 µM [21]: 107%; growth at 10 µM [22]: 111%; growth at 10 µM [23]: 99.7%; growth at 10 µM [26]: 91.1% |
| CC(C)N1CCc2nc3sc(C(=O)Nc4ccccc4)c(N)c3cc2C1 | 67.5 | 103 | 104 | 91.7 | 114 | 97.9 | 95.9 | 102 | 110 | 106 | 106 | 113 | 101 | 108 | 98.2 | 94.7 | 127 | 95.6 | 55.6 | 103 | growth at 10 µM [21]: 100%; growth at 10 µM [22]: 108%; growth at 10 µM [23]: 100%; growth at 10 µM [24]: 92.7%; growth at 10 µM [26]: 86.6% |
| Cc1cccc(NC(=O)c2sc3nc4c(cc3c2N)CN(Cc2ccccc2)CC4)c1 | 85.1 | 110 | 114 | 98.6 | 129 | 100 | 98.2 | 95.8 | 104 | 107 | 79 | 105 | 96.4 | 103 | 101 | 95.9 | 114 | 94.8 | 100 | 100 | growth at 10 µM [21]: 101%; growth at 10 µM [22]: 103%; growth at 10 µM [23]: 98.9%; growth at 10 µM [24]: 85.4%; growth at 10 µM [26]: 95% |
| CC(=O)c1ccc2c(N)c(C(=O)Nc3ccccc3)sc2n1 | 70.3 | 115 | 103 | 93.7 | 107 | 99.2 | 100 | 105 | 106 | 110 | 108 | 106 | 110 | 108 | 89 | 96.8 | 108 | 87.4 | 74 | 97.2 | growth at 10 µM [21]: 103%; growth at 10 µM [22]: 114%; growth at 10 µM [23]: 101%; growth at 10 µM [26]: 86.5% |
| COc1ccc(S(=O)(=O)n2ccc(-c3ccc4c(c3)CCC(C)(C)O4)n2)cc1 | 89.1 | 50.5 | 55.6 | 46.7 | 84.4 | 59.6 | 83.8 | 79.5 | 88.9 | 97.5 | 65.5 | 90.4 | 81.9 | 98.3 | 49.2 | 73.5 | 68.2 | 36.6 | 61.4 | 84.5 | growth at 10 µM [21]: 57.3%; growth at 10 µM [22]: 101%; growth at 10 µM [23]: 58.9%; growth at 10 µM [24]: 84.2%; growth at 10 µM [25]: 63.3% |
| CCOc1ccc(-c2cc(N)n(S(=O)(=O)c3ccc(OC)cc3)n2)cc1 | 92.5 | 92.5 | 101 | 96.4 | 110 | 115 | 96.6 | 105 | 112 | 85.5 | 111 | 114 | 123 | 103 | 94.1 | 88.2 | 130 | 87.4 | 82.2 | 105 | growth at 10 µM [21]: 103%; growth at 10 µM [22]: 102%; growth at 10 µM [23]: 86.8%; growth at 10 µM [24]: 101%; growth at 10 µM [26]: 116% |
| Nc1c(C(=O)N(c2ccccc2)c2ccccc2)sc2nc3c(cc12)C(=O)CCC3 | 76.3 | 109 | 103 | 99.5 | 117 | 101 | 105 | 94.3 | 116 | 101 | 55.4 | 108 | 79 | 116 | 94.8 | 99.6 | 113 | 106 | 103 | 84.5 | growth at 10 µM [21]: 101%; growth at 10 µM [22]: 102%; growth at 10 µM [23]: 96.1%; growth at 10 µM [26]: 55.6% |

Source: ChEMBL document CHEMBL4715736, “Identification of anticancer agents based on the thieno[2,3-b]pyridine and 1H-pyrazole molecular scaffolds” (2016)
